Measurements reported in ChEMBL document CHEMBL1142625, “Antifungal substances against pathogenic fungi, talaroconvolutins, from talaromyces convolutus” (J Nat Prod, 2000).
Activity calls are given as the source filed them. No cut-off for these calls is given here.

Tests used:
Cryptococcus neoformans [1] = assay: Antifungal activity against Cryptococcus neoformans (Sanfelice) Vuillemin ATCC 90112 assessed as diameter of inhibition zone upto 100 ug/disk after 48 to 72 hrs by paper disk assay; type: functional, organism-based
Summary of the method: (§1)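 Compound was absorbed onto 8 mm paper disks and the disks were placed on assay plates seeded with the test fungus. Plates contained Sabouraud's glucose broth agar and were incubated at 25 °C. After 48–72 h, the diameter of the inhibition zone was recorded in mm.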

Aspergillus fumigatus [2] = assay: Antifungal activity against Aspergillus fumigatus Fresenius 167 assessed as diameter of inhibition zone upto 100 ug/disk after 48 to 72 hrs by paper disk assay; type: functional, organism-based; summary of the method: as §1
Candida albicans [3] = assay: Antifungal activity against Candida albicans 7N assessed as diameter of inhibition zone upto 100 ug/disk after 48 to 72 hrs by paper disk assay; type: functional, organism-based; summary of the method: as §1
Aspergillus niger [4] = assay: Antifungal activity against Aspergillus niger Van Tieghem H7160B assessed as diameter of inhibition zone upto 100 ug/disk after 48 to 72 hrs by paper disk assay; type: functional, organism-based; summary of the method: as §1
Cryptococcus neoformans [5] = assay: Antifungal activity against Cryptococcus neoformans (Sanfelice) Vuillemin ATCC 90112 assessed as diameter of inhibition zone at 1 ug/disk after 48 to 72 hrs by paper disk assay; type: functional; summary of the method: as §1
Aspergillus fumigatus [6] = assay: Antifungal activity against Aspergillus fumigatus Fresenius 167 assessed as diameter of inhibition zone at 1 ug/disk after 48 to 72 hrs by paper disk assay; type: functional; settings: for zone of inhibition at 1 µg/disc: read-out: IZ; summary of the method: as §1
Aspergillus niger [7] = assay: Antifungal activity against Aspergillus niger Van Tieghem H7160B assessed as diameter of inhibition zone at 1 ug/disk after 48 to 72 hrs by paper disk assay; type: functional; summary of the method: as §1
Cryptococcus neoformans [8] = assay: Antifungal activity against Cryptococcus neoformans (Sanfelice) Vuillemin ATCC 90112 assessed as diameter of inhibition zone at 5 ug/disk after 48 to 72 hrs by paper disk assay; type: functional; summary of the method: as §1
Cryptococcus neoformans [9] = assay: Antifungal activity against Cryptococcus neoformans (Sanfelice) Vuillemin ATCC 90112 assessed as diameter of inhibition zone at 100 ug/disk after 48 to 72 hrs by paper disk assay; type: functional; summary of the method: as §1
Cryptococcus neoformans [10] = assay: Antifungal activity against Cryptococcus neoformans (Sanfelice) Vuillemin ATCC 90112 assessed as diameter of inhibition zone at 20 ug/disk after 48 to 72 hrs by paper disk assay; type: functional; summary of the method: as §1
Candida albicans [11] = assay: Antifungal activity against Candida albicans 7N assessed as diameter of inhibition zone at 100 ug/disk after 48 to 72 hrs by paper disk assay; type: functional; settings: for zone of inhibition at 100 µg/disc: Candida albicans, read-out: IZ; summary of the method: as §1
Aspergillus fumigatus [12] = assay: Antifungal activity against Aspergillus fumigatus Fresenius 167 assessed as diameter of inhibition zone at 20 ug/disk after 48 to 72 hrs by paper disk assay; type: functional; settings: for zone of inhibition at 20 µg/disc: Aspergillus fumigatus, read-out: IZ; summary of the method: as §1
Aspergillus fumigatus [13] = assay: Antifungal activity against Aspergillus fumigatus Fresenius 167 assessed as diameter of inhibition zone at 100 ug/disk after 48 to 72 hrs by paper disk assay; type: functional; settings: for zone of inhibition at 100 µg/disc: Aspergillus fumigatus, read-out: IZ; summary of the method: as §1
Aspergillus niger [14] = assay: Antifungal activity against Aspergillus niger Van Tieghem H7160B assessed as diameter of inhibition zone at 20 ug/disk after 48 to 72 hrs by paper disk assay; type: functional; settings: for zone of inhibition at 20 µg/disc: Aspergillus niger, Van Tieghem, read-out: IZ; summary of the method: as §1
Candida albicans [15] = assay: Antifungal activity against Candida albicans 7N assessed as diameter of inhibition zone at 20 ug/disk after 48 to 72 hrs by paper disk assay; type: functional; settings: for zone of inhibition at 20 µg/disc: Candida albicans, read-out: IZ; summary of the method: as §1
Candida albicans [16] = assay: Antifungal activity against Candida albicans 7N assessed as diameter of inhibition zone at 1 ug/disk after 48 to 72 hrs by paper disk assay; type: functional; settings: for zone of inhibition at 1 µg/disc: Candida albicans, read-out: IZ; summary of the method: as §1
Candida albicans [17] = assay: Antifungal activity against Candida albicans 7N assessed as diameter of inhibition zone at 5 ug/disk after 48 to 72 hrs by paper disk assay; type: functional; settings: for zone of inhibition at 5 µg/disc: Candida albicans, read-out: IZ; summary of the method: as §1
Aspergillus fumigatus [18] = assay: Antifungal activity against Aspergillus fumigatus Fresenius 167 assessed as diameter of inhibition zone at 5 ug/disk after 48 to 72 hrs by paper disk assay; type: functional; settings: for zone of inhibition at 5 µg/disc: Aspergillus fumigatus, read-out: IZ; summary of the method: as §1
Aspergillus niger [19] = assay: Antifungal activity against Aspergillus niger Van Tieghem H7160B assessed as diameter of inhibition zone at 100 ug/disk after 48 to 72 hrs by paper disk assay; type: functional; settings: for zone of inhibition at 100 µg/disc: Aspergillus niger, Van Tieghem, read-out: IZ; summary of the method: as §1
Aspergillus niger [20] = assay: Antifungal activity against Aspergillus niger Van Tieghem H7160B assessed as diameter of inhibition zone at 5 ug/disk after 48 to 72 hrs by paper disk assay; type: functional; settings: for zone of inhibition at 5 µg/disc: Aspergillus niger, Van Tieghem, read-out: IZ; summary of the method: as §1

CCC(C)/C=C(\C)[C@H]1C(C)=C[C@@]2(C)C[C@@H](C)CC[C@@H]2[C@H]1C(=O)C1=C/C(=C/c2ccc(O)cc2)NC1=O (some centres undefined)
Activity (Cryptococcus neoformans [1]): inactive
Activity (Aspergillus fumigatus [2]): inactive
Activity (Candida albicans [3]): inactive
Activity (Aspergillus niger [4]): inactive

CCC(C)/C=C(\C)[C@H]1C(C)=C[C@@]2(C)C[C@@H](C)CC[C@@H]2[C@H]1C(=O)C1C(=O)NC2(Cc3ccc(O)cc3)OC(C)(C)OC12 (some centres undefined)
Activity (Cryptococcus neoformans [1]): inactive
Activity (Aspergillus fumigatus [2]): inactive
Activity (Candida albicans [3]): inactive
Activity (Aspergillus niger [4]): inactive

CCC(C)/C=C(\C)[C@H]1C(C)=C[C@@]2(C)C[C@@H](C)CC[C@@H]2[C@H]1C(=O)C1=CC(O)(Cc2ccc(O)cc2)NC1=O (stereo in doubt; 2)
Activity (Cryptococcus neoformans [1]): inactive
Activity (Cryptococcus neoformans [5]): inactive
Activity (Aspergillus fumigatus [6]): inactive
Activity (Aspergillus niger [7]): inactive
Activity (Cryptococcus neoformans [8]): inactive
Activity (Cryptococcus neoformans [9]): inactive
Activity (Cryptococcus neoformans [10]): inactive

CCC(C)/C=C(\C)[C@H]1C(C)=C[C@@]2(C)C[C@@H](C)CC[C@@H]2[C@H]1C(=O)C1=CC(O)(Cc2ccc(O)cc2)NC1=O (stereo in doubt; 2) [TALAROCONVOLUTIN B]
zone of inhibition at 100 µg/disc (Candida albicans [11]): 15 mm
zone of inhibition at 20 µg/disc (Aspergillus fumigatus [12]): 11 mm
zone of inhibition at 100 µg/disc (Aspergillus fumigatus [13]): 12 mm
zone of inhibition at 20 µg/disc (Aspergillus niger [14]): 10 mm
zone of inhibition at 20 µg/disc (Candida albicans [15]): 14 mm
zone of inhibition at 1 µg/disc (Candida albicans [16]): 11 mm
zone of inhibition at 5 µg/disc (Candida albicans [17]): 13 mm
zone of inhibition at 5 µg/disc (Aspergillus fumigatus [18]): 10 mm
zone of inhibition at 100 µg/disc (Aspergillus niger [19]): 11 mm
zone of inhibition at 5 µg/disc (Aspergillus niger [20]): 9 mm

CCC(C)/C=C(\C)[C@H]1C(C)=C[C@@]2(C)C[C@@H](C)CC[C@@H]2[C@H]1C(=O)C1=CC(O)(Cc2ccc(O)cc2)NC1=O (stereo in doubt; 5)
Activity (Cryptococcus neoformans [5]): inactive
Activity (Cryptococcus neoformans [8]): inactive
Activity (Cryptococcus neoformans [9]): inactive
Activity (Cryptococcus neoformans [10]): inactive

CCC(C)/C=C(\C)[C@H]1C(C)=C[C@@]2(C)C[C@@H](C)CC[C@@H]2[C@H]1C(=O)C1=CC(O)(Cc2ccc(O)cc2)NC1=O (stereo in doubt; 5) [TALAROCONVOLUTIN B]
inhibition zone (IZ) (Candida albicans [11]): 20 mm
inhibition zone (IZ) (Aspergillus fumigatus [12]): 15 mm
inhibition zone (IZ) (Aspergillus fumigatus [13]): 17 mm
inhibition zone (IZ) (Aspergillus niger [14]): 15 mm
zone of inhibition at 1 µg/disc (Aspergillus fumigatus [6]): 11 mm
Activity (Aspergillus niger [7]): 11 mm
inhibition zone (IZ) (Candida albicans [15]): 18 mm
inhibition zone (IZ) (Candida albicans [16]): 15 mm
inhibition zone (IZ) (Candida albicans [17]): 17 mm
inhibition zone (IZ) (Aspergillus fumigatus [18]): 14 mm
inhibition zone (IZ) (Aspergillus niger [19]): 16 mm
inhibition zone (IZ) (Aspergillus niger [20]): 13 mm

C[C@@H]1[C@H](O)[C@@H](C)/C=C/C=C/C=C/C=C/C=C/C=C/C=C/[C@H](O[C@@H]2O[C@H](C)[C@@H](O)[C@H](N)[C@@H]2O)C[C@@H]2O[C@](O)(C[C@@H](O)C[C@@H](O)[C@H](O)CC[C@@H](O)C[C@@H](O)CC(=O)O[C@H]1C)C[C@H](O)[C@H]2C(=O)O [AMPHOTERICIN B]
zone of inhibition at 100 µg/disc (Candida albicans [11]): 20 mm
zone of inhibition at 20 µg/disc (Aspergillus fumigatus [12]): 14 mm
zone of inhibition at 100 µg/disc (Aspergillus fumigatus [13]): 17 mm
zone of inhibition at 1 µg/disc (Cryptococcus neoformans [5]; read-out: IZ): 11 mm
zone of inhibition at 20 µg/disc (Aspergillus niger [14]): 24 mm
zone of inhibition at 1 µg/disc (Aspergillus fumigatus [6]): 10 mm
zone of inhibition at 1 µg/disc (Aspergillus niger [7]; Aspergillus niger, Van Tieghem, read-out: IZ): 16 mm
zone of inhibition at 20 µg/disc (Candida albicans [15]): 20 mm
zone of inhibition at 5 µg/disc (Cryptococcus neoformans [8]; read-out: IZ): 13 mm
zone of inhibition at 1 µg/disc (Candida albicans [16]): 15 mm
zone of inhibition at 100 µg/disc (Cryptococcus neoformans [9]; read-out: IZ): 19 mm
zone of inhibition at 5 µg/disc (Candida albicans [17]): 18 mm
zone of inhibition at 5 µg/disc (Aspergillus fumigatus [18]): 12 mm
zone of inhibition at 100 µg/disc (Aspergillus niger [19]): 25 mm
zone of inhibition at 20 µg/disc (Cryptococcus neoformans [10]; read-out: IZ): 16 mm
zone of inhibition at 5 µg/disc (Aspergillus niger [20]): 20 mm

CCOC1C(C(=O)[C@H]2[C@@H](/C(C)=C/C(C)CC)C(C)=C[C@@]3(C)C[C@@H](C)CC[C@H]23)C(=O)NC1(O)Cc1ccc(O)cc1 (some centres undefined) [TALAROCONVOLUTIN C]
zone of inhibition at 100 µg/disc (Candida albicans [11]): 11 mm
Activity (Cryptococcus neoformans [1]): inactive
zone of inhibition at 20 µg/disc (Aspergillus fumigatus [12]): 11 mm
zone of inhibition at 100 µg/disc (Aspergillus fumigatus [13]): 11 mm
Activity (Cryptococcus neoformans [5]): inactive
zone of inhibition at 20 µg/disc (Aspergillus niger [14]): 10 mm
Activity (Aspergillus fumigatus [6]): inactive
inhibition zone (IZ) (Aspergillus niger [7]): inactive
zone of inhibition at 20 µg/disc (Candida albicans [15]): 10 mm
Activity (Cryptococcus neoformans [8]): inactive
Activity (Candida albicans [16]): inactive
Activity (Cryptococcus neoformans [9]): inactive
Activity (Candida albicans [17]): inactive
Activity (Aspergillus fumigatus [18]): inactive
zone of inhibition at 100 µg/disc (Aspergillus niger [19]): 11 mm
Activity (Cryptococcus neoformans [10]): inactive
Activity (Aspergillus niger [20]): inactive
